Experimental data from ChEMBL document CHEMBL1157379, “Transcriptional response of Candida parapsilosis following exposure to farnesol” (2007).
Activity calls are given as the source filed them. The rule behind the calls is not given here.

Tests used:
Candida parapsilosis [1] = assay: Decrease in CGD gene ortholog accession number orf19.719 expression in Candida parapsilosis CLIB214 at 50 uM after 2 hrs by microarray based transcriptional profiling relative to control; format: functional
How it was run: (§1)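 Strain CLIB214 grown overnight in YPD at 30°C, diluted to A600 0.2 in fresh YPD at 30°C. After 4 h (A600 0.8), farnesol (40 mM methanol stock) added to 50 μM final, or an equal methanol volume as control; cells harvested 2 h later. RNA was accepted only with a 28S/18S ratio of 1.6–2.2. Cy3/Cy5-dCTP-labelled cDNA was made from 25 μg total RNA. Hybridisation was to duplicate-spotted 68-mer oligo arrays (3,849 genes) at 42°C for about 16 h. Six individual comparisons.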

Candida parapsilosis [2] = assay: Decrease in CGD gene ortholog accession number orf19.3704 expression in Candida parapsilosis CLIB214 at 50 uM after 2 hrs by microarray based transcriptional profiling relative to control; format: functional
How it was run: (§2)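 Cells in YPD at 30°C treated with 50 μM farnesol at 4 h, with a methanol control. RNA harvested 2 h later and kept only if 28S/18S ratio was 1.6–2.2 with no degradation. 25 μg total RNA oligo-dT primed and labeled with Cy3/Cy5-dCTP. Labeled cDNA hybridized about 16 h at 42°C to duplicate-spotted 68-mer oligo arrays. Six individual comparisons analyzed statistically.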

Candida parapsilosis [3] = assay: Decrease in SOL1 gene expression in Candida parapsilosis CLIB214 at 50 uM after 2 hrs by microarray based transcriptional profiling relative to control; format: functional; how it was run: as §1
Candida parapsilosis [4] = assay: Increase in HAS1 gene expression in Candida parapsilosis CLIB214 at 50 uM after 2 hrs by microarray based transcriptional profiling relative to control; format: functional
How it was run: (§3)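 Strain grown overnight in YPD at 30°C, diluted to A600 0.2 in YPD at 30°C; farnesol (40 mM methanol stock) added at 4 h (A600 0.8), final 50 μM; methanol-only control. Cells collected 2 h later for RNA. Labelled cDNA from 25 μg total RNA (Cy3/Cy5-dCTP) hybridized to 68-mer oligo arrays at 42°C ~16 h; six individual comparisons analysed statistically.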

Candida parapsilosis [5] = assay: Decrease in CGD gene ortholog accession number orf19.2308 expression in Candida parapsilosis CLIB214 at 50 uM after 2 hrs by microarray based transcriptional profiling relative to control; format: functional; how it was run: as §2
Candida parapsilosis [6] = assay: Decrease in CGD gene ortholog accession number orf19.7325 expression in Candida parapsilosis CLIB214 at 50 uM after 2 hrs by microarray based transcriptional profiling relative to control; format: functional; how it was run: as §1
Candida parapsilosis [7] = assay: Antifungal activity against Candida parapsilosis CLIB214 assessed as growth inhibition at 50 uM added after 2 hrs of bacterial growth measured after 2 hrs; format: functional; details: Lodderomyces parapsilosis, CLIB214, 2 h
How it was run: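 Overnight YPD culture at 30°C diluted to A600 0.2 in YPD. Farnesol added to 50 μM final at 2, 4, 6 or 8 h of growth (A600 about 0.8 at 4 h, 2.3 at 6 h, 6 at 8 h). Growth compared with methanol controls by A600 or cell counts.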

Candida parapsilosis [8] = assay: Decrease in GenBank accession number XP_457879.1 expression in Candida parapsilosis CLIB214 at 50 uM after 2 hrs by microarray based transcriptional profiling relative to control; format: functional; how it was run: as §1
Candida parapsilosis [9] = assay: Increase in PLB3 gene expression in Candida parapsilosis CLIB214 at 50 uM after 2 hrs by microarray based transcriptional profiling relative to control; format: functional; how it was run: as §3
Candida parapsilosis [10] = assay: Decrease in CGD gene ortholog accession number orf19.409 expression in Candida parapsilosis CLIB214 at 50 uM after 2 hrs by microarray based transcriptional profiling relative to control; format: functional; how it was run: as §2
Candida parapsilosis [11] = assay: Increase in ADH7 gene expression in Candida parapsilosis CLIB214 by RT-PCR; format: functional, organism-based
How it was run: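 RNA came from YPD cultures at 30°C given farnesol or methanol at 4 h (A600 0.8), harvested after 2 h. RT-PCR: 95°C hot start for 1.5 min, then 26 cycles (95°C 40 s, 55°C 2 min, 72°C 3 min), then a 5-min final extension at 72°C. Each gene's signal normalised to ACT1.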

Candida parapsilosis [12] = assay: Decrease in CTN1 gene expression in Candida parapsilosis CLIB214 at 50 uM after 2 hrs by microarray based transcriptional profiling relative to control; format: functional; how it was run: as §1
Candida parapsilosis [13] = assay: Increase in TEF1 gene expression in Candida parapsilosis CLIB214 at 50 uM after 2 hrs by microarray based transcriptional profiling relative to control; format: functional; how it was run: as §3
Candida parapsilosis [14] = assay: Increase in GenBank accession number NP_983467.1 expression in Candida parapsilosis CLIB214 at 50 uM after 2 hrs by microarray based transcriptional profiling relative to control; format: functional; how it was run: as §3
Candida parapsilosis [15] = assay: Antifungal activity against Candida parapsilosis CLIB214 assessed as induction of cell death at 50 uM added 4 hrs after […] growth after 2 hrs by propidium iodide staining method; format: functional
How it was run: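 After 2 h exposure to 50 μM farnesol (methanol stock; methanol-only control), cells were washed twice in PBS and stained with propidium iodide at 10 μg ml−1 in PBS for 5 min. Dead-cell percentage was scored by fluorescence microscopy (Texas Red filter), counting at least 150 cells in each of three independent experiments.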

Candida parapsilosis [16] = assay: Increase in ARP3 gene expression in Candida parapsilosis CLIB214 at 50 uM after 2 hrs by microarray based transcriptional profiling relative to control; format: functional; how it was run: as §1
Candida parapsilosis [17] = assay: Effect on GAD1 gene expression in Candida parapsilosis CLIB214 by microarray based transcriptional profiling; format: functional, organism-based; how it was run: as §1
Candida parapsilosis [18] = assay: Decrease in CGD gene ortholog accession number orf19.2328 expression in Candida parapsilosis CLIB214 at 50 uM after 2 hrs by microarray based transcriptional profiling relative to control; format: functional; how it was run: as §2
Candida parapsilosis [19] = assay: Decrease in CGD gene ortholog accession number orf19.3051 expression in Candida parapsilosis CLIB214 at 50 uM after 2 hrs by microarray based transcriptional profiling relative to control; format: functional; how it was run: as §2
Candida parapsilosis [20] = assay: Reduction in ERG9 gene expression in Candida parapsilosis CLIB214 by RT-PCR; format: functional, organism-based
How it was run: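 Cultures in YPD at 30°C, diluted to A600 0.2; 50 μM farnesol (final) or methanol added at 4 h, RNA harvested 2 h later. RT-PCR: 95°C hot start 1 min 30 s, then 26 cycles (95°C 40 s, 55°C 2 min, 72°C 3 min), final 72°C 5 min; each gene signal normalized to ACT1.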

Candida parapsilosis [21] = assay: Increase in STP2 gene expression in Candida parapsilosis CLIB214 at 50 uM after 2 hrs by microarray based transcriptional profiling relative to control; format: functional; how it was run: as §3
Candida parapsilosis [22] = assay: Decrease in CGD gene ortholog accession number orf19.6281 expression in Candida parapsilosis CLIB214 at 50 uM after 2 hrs by microarray based transcriptional profiling relative to control; format: functional; how it was run: as §2
Candida parapsilosis [23] = assay: Increase in CGD gene ortholog accession number orf19.3617 expression in Candida parapsilosis CLIB214 at 50 uM after 2 hrs by microarray based transcriptional profiling relative to control; format: functional; how it was run: as §1

CC(C)=CCC/C(C)=C/CC/C(C)=C/CO [FARNESOL]
fold change (FC) (Candida parapsilosis [1]): 1.65
fold change (FC) (Candida parapsilosis [2]): 1.96
fold change (FC) (Candida parapsilosis [3]): 1.54
fold change (FC) (Candida parapsilosis [4]): 1.7
fold change (FC) (Candida parapsilosis [5]): 1.7
fold change (FC) (Candida parapsilosis [6]): 1.67
inhibition at 50 µM (Candida parapsilosis [7]): 68.5%
fold change (FC) (Candida parapsilosis [8]): 1.71
fold change (FC) (Candida parapsilosis [9]): 1.66
fold change (FC) (Candida parapsilosis [10]): 2.21
Activity (Candida parapsilosis [11]): Active
fold change (FC) (Candida parapsilosis [12]): 1.92
fold change (FC) (Candida parapsilosis [13]): 1.61
fold change (FC) (Candida parapsilosis [14]): 3.16
Activity (Candida parapsilosis [15]): 20%
fold change (FC) (Candida parapsilosis [16]): 1.67
Activity (Candida parapsilosis [17]): inactive
fold change (FC) (Candida parapsilosis [18]): 1.5
fold change (FC) (Candida parapsilosis [19]): 1.67
Activity (Candida parapsilosis [20]): Active
fold change (FC) (Candida parapsilosis [21]): 1.63
fold change (FC) (Candida parapsilosis [22]): 1.72
fold change (FC) (Candida parapsilosis [23]): 1.55
